The values below come from ChEMBL document CHEMBL4130549, “Synthesis and bioactivities study of new antibacterial peptide mimics: The dialkyl cationic amphiphiles” (Eur J Med Chem, 2018).

Active and inactive are the calls of the source.

Data set [1] concerns Staphylococcus aureus. The data set is described as follows: Bactericidal activity against Staphylococcus aureus ATCC 29213 at 12 ug/ml after 6 hrs by time kill assay. Format: functional, organism-based. The method, boiled down: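 Time-kill: an overnight S. aureus ATCC 29213 culture was diluted 1:10,000 in Mueller-Hinton broth and grown 2 h (early exponential) or 5 h (late exponential) at 37 °C and 225 rpm. Cells were then exposed in tubes under the same conditions. At intervals, aliquots were pelleted, resuspended in PBS, serially diluted tenfold, plated on agar overnight, and counted as CFU/mL. Biological replicates were run.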

Data set [2] deals with Escherichia coli. The data set is described as follows: Bactericidal activity against Escherichia coli ATCC 25922 at 12 after 6 hrs by time kill assay. Format: functional, organism-based.
The subject of data set [3] is Staphylococcus aureus. In words: Ratio of MIC for Staphylococcus aureus ATCC 29213 after 20 serial passages to MIC for Staphylococcus aureus ATCC 29213. The data set is classed as functional. The essentials:
(§1)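 Sub-MIC serial passaging: after an initial broth microdilution MIC, cells grown at MIC/2 were transferred into a new MIC assay after each 24 h incubation, for 20 passages. MIC was plotted against days to follow resistance development. Passaging controls were norfloxacin for S. aureus and colistin for E. coli.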

The subject of data set [4] is Escherichia coli. In words: Antibacterial activity against Escherichia coli. Format: functional. The essentials: (§2)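 Broth microdilution per CLSI in cation-adjusted Mueller-Hinton broth; 4-6 h cultures (~10⁸ CFU/mL) diluted to ~10⁶ CFU/mL and mixed 1:1 with twofold dilutions of water-dissolved compound (256 to 0.5 µg/mL). Incubated 16-20 h at 37 °C; MIC read visually. Each concentration run in duplicate, whole experiment repeated at least twice. MRSA, KPC and NDM-1 strains were clinical isolates.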

The subject of data set [5] is Staphylococcus aureus. The data set is described as follows: Antibacterial activity against methicillin-resistant Staphylococcus aureus. Format: functional.
The test system of data set [6] is Staphylococcus aureus. The data set is described as follows: Antibacterial activity against Staphylococcus aureus. Format: functional. The method, boiled down: as §2
A short description of data set [7]: Hemolytic activity in sheep RBC. Format: ADME, cell-based, Ovis aries, Erythrocyte. The following applies: sheep red blood cells (erythrocytes). The essentials:
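Sheep RBCs suspended at 5% in PBS; 150 µL added to 50 µL compound dilutions (5120 to 10 µg/mL series). Incubated 1 h at 37 °C, then centrifuged; supernatant absorbance read at 540 nm. Lysis (%) = (A−A0)/(Atotal−A0)×100, with untreated 5% RBC as A0 and 0.1% Triton X-100 as total.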

In another data set the test system is Enterococcus faecalis. The data set is described as follows: Antibacterial activity against Enterococcus faecalis. The data set is classed as functional. The essentials: as §2
The test system of data set [8] is Escherichia coli. The data set is described as follows: Ratio of MIC for Escherichia coli ATCC 25922 after 20 serial passages to MIC for Escherichia coli ATCC 25922. The data set is classed as functional, organism-based. The essentials: as §1

As usually defined, the MIC is the smallest concentration in the dilution series that meets the test's criterion for growth inhibition. One may read the HC50 as the concentration giving 50% haemolysis. Low readings indicate stronger haemolysis, high ones weaker haemolysis.

On to `CN[C@H](CC(C)C)C(=O)N[C@H]1C(=O)N[C@@H](CC(N)=O)C(=O)N[C@H]2C(=O)N[C@H]3C(=O)N[C@H](C(=O)N[C@H](C(=O)O)c4cc(O)cc(O)c4-c4cc3ccc4O)[C@H](O)c3ccc(c(Cl)c3)Oc3cc2cc(c3O[C@@H]2O[C@H](CO)[C@@H](O)[C@H](O)[C@H]2O[C@H]2C[C@](C)(N)[C@H](O)[C@H](C)O2)Oc2ccc(cc2Cl)[C@H]1O`, for which the result in the data set with Staphylococcus aureus [1] was inactive. As for `CO[C@@]1(NC(=O)[C@H](C(=O)O)c2ccc(O)cc2)C(=O)N2C(C(=O)O)=C(CSc3nnnn3C)CO[C@@H]21`, in the data set on Escherichia coli [2], the result was inactive. On to `CCn1cc(C(=O)O)c(=O)c2cc(F)c(N3CCNCC3)cc21` [NORFLOXACIN], for which the Ratio with Staphylococcus aureus [3] was 256.

Take H-GIGKFLKKAKKFGKAFVKLLKK-NH2: the MIC in the data set on Escherichia coli [4] was 16 to 32 µg/mL; against Staphylococcus aureus [5] it was 16 to 32 µg/mL; against Staphylococcus aureus [6], 8 to 16 µg/mL; against Enterococcus faecalis, 64 µg/mL. In [7], this compound yielded an HC50 of 120 µg/mL. Consider COLISTIN, for which the Ratio with Escherichia coli [8] was 32.
